Results from ChEMBL document CHEMBL1122765, “Cyclic melanotropins. 5. Importance of the C-terminal tripeptide (Lys-Pro-Val)” (1984).
Bridge positions count the residues as written; N and C are the ends. Peptide text beside a SMILES is read from it.

Key:
Anolis carolinensis = assay: Ability to stimulate melanosome dispersion in vitro in the lizard skin activity measured relative to alpha-MSH; assay type: functional
Method in brief: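 Anolis carolinensis skin in vitro; melanosome dispersion read as skin darkening. Test solutions serially diluted from a 10⁻⁴ M stock. n = 6 skins per point, mean ± SE. Relative potency versus α-MSH taken from parallel dose–response curves over the linear range.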

Lithobates pipiens = assay: Ability to stimulate melanosome dispersion in vitro in the frog skin activity measured relative to alpha-MSH; assay type: functional
Method in brief: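 Rana pipiens skin in vitro; melanosome dispersion read as skin darkening. Test solutions made by serial dilution from a 10⁻⁴ M stock. n = 6 or more skins per point, mean ± SE. Potency relative to α-MSH derived from parallel dose–response curves over the linear portion.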

Mus musculus = species on record: Mus musculus; assay: Adenylate cyclase activity in vitro in the membrane fraction from S-91 mouse melanoma tumors activity measured relative to alpha-MSH; assay type: functional, cell membranes
Method in brief: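 Particulate membrane fraction from S-91 (Cloudman) melanoma tumors grown in […] mice. Adenylate cyclase measured as conversion of [α-³²P]ATP to [³²P]cAMP, with cAMP isolated and detected by the Salomon method. Potency relative to α-MSH from parallel dose–response curves.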

Row | Relative potency (Mus musculus) | Structure (SMILES) | Relative potency (Anolis carolinensis) | Relative potency (Lithobates pipiens)
1 |  | CC(=O)N[C@H]1CSSC[C@@H](C(N)=O)NC(=O)[C@H](Cc2c[nH]c3ccccc23)NC(=O)[C@H](CCCN=C(N)N)NC(=O)[C@H](Cc2ccccc2)NC(=O)[C@H](Cc2c[nH]cn2)NC(=O)[C@H](CCC(=O)O)NC1=O | 0.003 | 0.06
2 | 0.16 | CC(=O)N[C@H]1CSSC[C@@H](C(=O)N[C@@H](CCCCN)C(N)=O)NC(=O)[C@H](Cc2c[nH]c3ccccc23)NC(=O)[C@@H](CCCN=C(N)N)NC(=O)[C@H](Cc2ccccc2)NC(=O)[C@@H](Cc2c[nH]cn2)NC(=O)[C@H](CCC(=O)O)NC1=O |  | 
3 |  | CC(=O)N[C@H]1CSSC[C@@H](C(=O)N[C@@H](CCCCN)C(=O)N2CCC[C@H]2C(=O)N[C@H](C(N)=O)C(C)C)NC(=O)[C@H](Cc2c[nH]c3ccccc23)NC(=O)[C@H](CCCN=C(N)N)NC(=O)[C@H](Cc2ccccc2)NC(=O)[C@H](Cc2c[nH]cn2)NC(=O)[C@H](CCC(=O)O)NC1=O | 0.6 | 30
4 | 1.4 | CC(=O)N[C@H]1CSSC[C@@H](C(=O)N[C@@H](CCCCN)C(=O)N2CCC[C@@H]2C(N)=O)NC(=O)[C@H](Cc2c[nH]c3ccccc23)NC(=O)[C@@H](CCCN=C(N)N)NC(=O)[C@H](Cc2ccccc2)NC(=O)[C@@H](Cc2c[nH]cn2)NC(=O)[C@H](CCC(=O)O)NC1=O |  | 
5 | 0.03 | CSCC[C@H](NC(C)=O)C(=O)N[C@@H](CCC(=O)O)C(=O)N[C@@H](Cc1c[nH]cn1)C(=O)N[C@@H](Cc1ccccc1)C(=O)N[C@@H](CCCN=C(N)N)C(=O)N[C@@H](Cc1c[nH]c2ccccc12)C(=O)NCC(N)=O | 0.03 | 0.0007
6 |  | CC(=O)N[C@H]1CSSC[C@@H](C(=O)N[C@@H](CCCCN)C(=O)N2CCC[C@H]2C(N)=O)NC(=O)[C@H](Cc2c[nH]c3ccccc23)NC(=O)[C@H](CCCN=C(N)N)NC(=O)[C@H](Cc2ccccc2)NC(=O)[C@H](Cc2c[nH]cn2)NC(=O)[C@H](CCC(=O)O)NC1=O | 1.5 | 10
7 |  | CC(=O)N[C@@H](CO)C(=O)N[C@@H](Cc1ccc(O)cc1)C(=O)N[C@@H](CO)C(=O)N[C@H]1CSSC[C@@H](C(=O)N[C@@H](CCCCN)C(=O)N2CCC[C@H]2C(=O)N[C@H](C(N)=O)C(C)C)NC(=O)[C@H](Cc2c[nH]c3ccccc23)NC(=O)[C@H](CCCN=C(N)N)NC(=O)[C@H](Cc2ccccc2)NC(=O)[C@H](Cc2c[nH]cn2)NC(=O)[C@H](CCC(=O)O)NC1=O (Ac-SYSCEHFRWCKPV-NH2; disulfide 4-10) | 2 | 10
8 | 1.1 | CC(=O)N[C@H]1CSSC[C@@H](C(=O)N[C@@H](CCCCN)C(=O)N2CCC[C@@H]2C(=O)N[C@H](C(N)=O)C(C)C)NC(=O)[C@H](Cc2c[nH]c3ccccc23)NC(=O)[C@@H](CCCN=C(N)N)NC(=O)[C@H](Cc2ccccc2)NC(=O)[C@@H](Cc2c[nH]cn2)NC(=O)[C@H](CCC(=O)O)NC1=O |  | 
9 |  | CC(=O)N[C@H]1CSSC[C@@H](C(=O)N[C@@H](CCCCN)C(N)=O)NC(=O)[C@H](Cc2c[nH]c3ccccc23)NC(=O)[C@H](CCCN=C(N)N)NC(=O)[C@H](Cc2ccccc2)NC(=O)[C@H](Cc2c[nH]cn2)NC(=O)[C@H](CCC(=O)O)NC1=O | 0.07 | 0.16
10 | 0.016 | CC(=O)N[C@H]1CSSC[C@@H](C(N)=O)NC(=O)[C@H](Cc2c[nH]c3ccccc23)NC(=O)[C@@H](CCCN=C(N)N)NC(=O)[C@H](Cc2ccccc2)NC(=O)[C@@H](Cc2c[nH]cn2)NC(=O)[C@H](CCC(=O)O)NC1=O |  | 
11 |  | CC(=O)N[C@H]1CSSC[C@@H](C(=O)N[C@@H](CCCCN)C(=O)N2CCC[C@H]2C(N)=O)NC(=O)[C@H](Cc2c[nH]c3ccccc23)NC(=O)[C@H](CCCN=C(N)N)NC(=O)[C@@H](Cc2ccccc2)NC(=O)[C@H](Cc2c[nH]cn2)NC(=O)[C@H](CCC(=O)O)NC1=O | 6 | 20
